# An excerpt weighted towards active compounds, which were near 2.9% of everything screened.
# ATG4B inh: ATG4B protease inhibitors, primary screen, biochemical, fluorescence, uHTS. 340,000 tested, 0.51% active. ATG4B cleavage of LC3-PLA2, NBD-HPC fluorescence, 1 h. Cysteine protease ATG4B (Homo sapiens), Q9Y4P1. inhibition, % at 8.33 µM; in the data active = inhibition above about 40%
# mABHD4 FP: ABHD4 inhibitors, primary screen, biochemical, fluorescence polarization, mouse; (Lyso)-N-acylphosphatidylethanolamine lipase (Mus musculus), Q8VD66; purified mABHD4, FP-Rh probe fluorescence polarization; inhibition, % at 8.92 µM; 370,000 tested, 0.54% active; AID 720543, 2013;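 active = inhibition exceeding the mean over every tested compound plus 3 SD, cut at about 30% in these data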;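 note: 0% = plate median of compound wells and 100% = S159A mutant with DMSO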
#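 Test system: mABHD4 protein | Buffer or medium: HEPES pH 7.0 buffer, 150 mM NaCl, 0.01% Pluronic F-127 | Probe or stimulus: FP-Rh fluorescent activity-based probe, added after compound pre-incubation | Timing: Pre-incubation 45 min, probe exposure 60 min, at 25 °C | Technique: Fluorescence polarization, excitation 525 nm, emission 598 nm, BODIPY TMR filters | Repeats: Single well per compound (singlicate)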
# HTRA1 inh: HTRA1 serine protease inhibitors, primary screen, biochemical, fluorescence polarization, HTS; Q92743; recombinant HTRA1, FP-rhodamine activity-based probe; inhibition, % at 5.96 µM; 340,000 tested, 0.5% active; AID 504803, 2011; in the data active = inhibition above about 36%;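 note: 0% = enzyme with DMSO and 100% = wells lacking enzyme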
# TCR CD3 inh: inhibitors of human TCR-CD3 interaction, primary screen, biochemical, fluorescence, TAMRA-labeled TCR probe | T-cell receptor (TCR) | inhibition, % at 9.4 µM | AID 651800, 2012 | 360,000 tested, 0.37% active;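 note: recombinant mutant TCR 2C K166C tagged with TAMRA read by polarization; 0% = receptor in buffer alone and 100% = receptor with positive control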
# PRMT1 inh: PRMT1 methyltransferase inhibitors, primary screen, biochemical, fluorescence polarization; 370,000 tested, 1.3% active; Protein arginine N-methyltransferase 1 (Homo sapiens), Q99873; recombinant PRMT1, activity-based probe fluorescence polarization; inhibition, % at 2.79 µM;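 active = inhibition above about 21% made by adding two undisclosed values, limit read from the data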
# Target sequence (Q99873 whole entry, looked up): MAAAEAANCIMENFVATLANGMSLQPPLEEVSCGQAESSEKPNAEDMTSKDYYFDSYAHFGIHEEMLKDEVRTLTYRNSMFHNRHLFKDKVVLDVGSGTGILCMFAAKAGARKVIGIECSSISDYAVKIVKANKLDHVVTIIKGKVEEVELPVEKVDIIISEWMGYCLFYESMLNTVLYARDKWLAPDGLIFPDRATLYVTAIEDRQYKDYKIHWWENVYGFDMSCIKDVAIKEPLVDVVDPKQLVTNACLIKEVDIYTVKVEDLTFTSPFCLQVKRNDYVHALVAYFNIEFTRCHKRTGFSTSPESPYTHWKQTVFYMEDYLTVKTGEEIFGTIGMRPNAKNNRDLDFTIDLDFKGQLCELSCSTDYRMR
# SIAE primary: human SIAE inhibitors, primary screen, biochemical, fluorescence polarization, FP-Rh probe, 1536-well HTS | Sialate O-acetylesterase (Homo sapiens), Q9HAT2 | SIAE FP-Rh probe binding | inhibition, % at 9.66 µM | 370,000 tested, 0.69% active | AID 1053197, 2014;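 active = inhibition above a cutoff: mean of compounds within the control limits plus 3 SD of those, cut at about 17% in these data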;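 note: 0% = plate median of compound wells and 100% = probe without SIAE protein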
# ATG4B conf: ATG4B protease inhibitors, retest, confirmation, biochemical, fluorescence, single concentration. shares compounds with ATG4B inh. ATG4B protease fluorescent substrate cleavage assay. inhibition, % at 8.33 µM. 320 tested, 92% active. AID 504757, 2011; in the data active = inhibition above about 39%
# PLA2 counter: PLA2 enzyme inhibition, counter-screen for ATG4B inhibitor project, biochemical, single concentration, uHTS hits; purified PLA2, NBD-C6-HPC fluorescence, 45 min; AID 588402, 2011; 1,600 tested, 66% active; inhibition, % at 8.33 µM; shares compounds with ATG4B inh; in the data active = inhibition above about 50%
# Target sequence (P04054 whole entry, looked up): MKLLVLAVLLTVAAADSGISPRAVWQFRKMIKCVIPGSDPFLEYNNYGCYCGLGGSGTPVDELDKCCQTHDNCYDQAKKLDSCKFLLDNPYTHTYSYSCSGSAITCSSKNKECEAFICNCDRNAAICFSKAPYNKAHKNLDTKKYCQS
# HTRA1 inh conf: HTRA1 protease inhibitors, retest, confirmation, biochemical, fluorescence polarization. 1,600 tested, 66% active. inhibition, % at 5.96 µM. recombinant HTRA1, FP-rhodamine activity-based probe. shares compounds with HTRA1 inh;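 active = mean inhibition over three repeats above a set limit taken from the earlier primary screen, cut at about 37% in these data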;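 note: 0% = HTRA1 with DMSO and 100% = wells lacking HTRA1; inhibitors block probe binding so polarization drops and inhibition rises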
# BSA TAMRA ctr: compounds interfering with TAMRA-BSA probe, counter-screen for TCR-CD3 interaction inhibitor project, biochemical, fluorescence, TAMRA-labeled BSA | TAMRA-labeled BSA probe fluorescence counterscreen | shares compounds with TCR CD3 inh | 1,200 tested, 10% active | inhibition, % at 9.4 µM; in the data active = inhibition above about 23%;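 note: 0% = buffer low control and 100% = reference high control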
# TCR-CD3 conf: TCR-CD3 interaction inhibitors, retest, confirmation, biochemical, fluorescence, TAMRA-labeled TCR probe; AID 652036, 2013; 1,200 tested, 48% active; TAMRA-labeled TCR probe fluorescence binding assay; inhibition, % at 9.4 µM; shares compounds with TCR CD3 inh
# PRMT1 confirm: PRMT1 methyltransferase inhibitors, confirmation, biochemical, fluorescence polarization, triplicate; shares compounds with PRMT1 inh; recombinant His-PRMT1, activity-based probe fluorescence polarization; inhibition, % at 2.79 µM; 3,300 tested, 42% active; AID 687036, 2013;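 active = mean inhibition across replicates above the hit cutoff derived for the earlier primary screen, cut at about 22% in these data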
# mABHD4 conf: ABHD4 inhibitors, retest, confirmation, biochemical, fluorescence polarization, mouse; purified mABHD4, FP-Rh probe fluorescence polarization; inhibition, % at 8.92 µM; shares compounds with mABHD4 FP; 1,800 tested, 55% active; AID 720658, 2013;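 active = mean inhibition across replicates above the hit cutoff set in the primary screen, cut at about 30% in these data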;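 note: 0% = wild-type ABHD4 with DMSO and 100% = catalytically dead S159A mutant with DMSO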
# The depositor's hits bear a star; x = not tested or not shown. Cut-off read from the data, not from the text of the source, unless noted: active = inhibition above about 19%; inactive = the rest.
SMILES,ATG4B inh,mABHD4 FP,HTRA1 inh,TCR CD3 inh,PRMT1 inh,SIAE primary,PLA2 counter,PRMT1 confirm,others
COc1ccc(-c2nnc(CSc3nc4ccccc4c(=O)n3CC(C)C)o2)cc1OC,45*,31*,-28,1,3,-11,44,x,ATG4B conf=74*;mABHD4 conf=28
COC(=O)[C@]12C[C@H](CC(=O)N3CCCCC3)C(=O)N(CCc3ccc(OC)c(OC)c3)C1=C[C@H](C(C)(C)C)O[C@@H]2C,x,0,x,x,3,12,x,x,
CN1CCN(C2=C(Cl)C(=O)c3ccccc3C2=O)CC1,73*,37*,50*,15,18,13,-16,x,ATG4B conf=30;HTRA1 inh conf=48*;mABHD4 conf=32*
Cc1ccc2[nH]c3c(NCc4ccccc4)ncnc3c2c1,50*,41*,x,1,2,24*,60*,x,mABHD4 conf=20
CN1CCCCC(NC(=O)c2ccccn2)C1=O (centres undefined),x,0,x,-11,-2,-2,x,x,
Cc1c(C(=O)O)cccc1-c1ccc(/C=N/Nc2ccc(Br)cc2)o1,48*,35*,11,7,4,14,25,x,mABHD4 conf=42*
O=C(CSc1nc2ncccc2[nH]1)N1CCOCC1,x,2,x,x,-4,-3,x,x,
O=C1c2cccc(Cl)c2C(=O)c2c1cccc2N1CCCC1,48*,66*,65*,-7,7,8,63*,x,HTRA1 inh conf=65*;mABHD4 conf=85*
Fc1cccc(Cl)c1CNc1ccc(N2CCCC2)cc1,59*,32*,47*,5,6,11,58*,x,HTRA1 inh conf=32;mABHD4 conf=49*
Cc1ccc2nc3c(c(Nc4ccc(O)cc4)c2c1)CCC3,12,2,-24,-6,1,7,x,x,
O=C(Nc1sc(-c2ccccc2)cc1C(=O)O)c1ccccc1,68*,36*,-16,1,-1,-80,81*,x,mABHD4 conf=37*
Cc1ccc(CSCCC(=O)NCCC2=CCCCC2)cc1,16,-4,-3,3,-2,3,x,x,
COc1cc(C2Nc3cccc4cccc(c34)N2)ccc1OC(C)=O,-13,x,11,x,x,x,x,x,
CCCCCCCCCCCCCCCC[N+](C)(C)CCl,56*,50*,65*,11,1,-3,39,x,ATG4B conf=57*;HTRA1 inh conf=74*;mABHD4 conf=12
COC(=O)N/N=C1\CCCc2c(C)cc(C)cc21,-4,-5,-2,3,1,10,x,x,
O=C(Cn1c(SCC(=O)N2CCCc3ccccc32)nc2ccccc21)N1CCCC1,-7,x,-4,x,x,x,x,x,
O=C(NC1CCCC1)C1CSCCS(=O)(=O)N1Cc1ccc(F)cc1 (centres undefined),x,1,x,x,1,4,x,x,
Cc1ccc(/C=N/Nc2cc(C)nc(NCc3ccccc3)n2)cc1,64*,34*,-23,-3,-7,1,77*,x,mABHD4 conf=60*
O=C(O)c1ccc(N/N=C/c2ccc(-c3cc(Cl)ccc3Cl)o2)cc1,12,-8,0,-6,13,5,x,x,
O=C1NC(=O)/C(=C/c2ccco2)N1,-4,9,0,6,12,12,x,x,
CCN1/C(=C/C(C)=C/c2sc3ccccc3[n+]2CC)Sc2ccccc21,52*,-123,-241,-107,98*,-238,37,-8,ATG4B conf=49*
O=C(O)c1cc(O)c2c(c1)[C@H]([C@H]1c3cc(C(=O)O)cc(O)c3C(=O)c3c(O[C@@H]4O[C@H](CO)[C@@H](O)[C@H](O)[C@H]4O)cccc31)c1cccc(OC3O[C@H](CO)[C@@H](O)[C@H](O)[C@H]3O)c1C2=O (some centres undefined),95*,60*,40*,137*,37*,74*,-12,13,HTRA1 inh conf=19;BSA TAMRA ctr=-14;TCR-CD3 conf=135*;mABHD4 conf=5
CCCCC(=O)NNC(=O)c1c(O)c2ccccc2[nH]c1=O,-3,-6,7,18,-3,-9,x,x,
COc1ccccc1C1C2=C(N=c3s/c(=C/c4cccc(OCC(=O)O)c4)c(=O)n31)c1ccccc1CC2 (centres undefined),50*,-18,-51,11,56*,-20,56*,22*,
Cc1ccccc1NC(=O)OC1CCC12CCC(c1ccccc1)CC2 (centres undefined),x,-9,x,x,-3,-5,x,x,
O=Cc1cc(N=Nc2ccccc2Cl)ccc1O,56*,30*,38*,5,2,10,77*,x,HTRA1 inh conf=54*;mABHD4 conf=35*
CN1C2=N[C@H](c3ccccc3)CC(=O)N2/C(=C\c2ccccc2)C1Cc1ccccc1 (some centres undefined),x,-2,x,x,-2,13,x,x,
COc1ccc(Br)cc1/C=C(\C(=O)O)c1ccc(S(=O)(=O)N2CCCC2)s1,67*,30*,-10,-6,7,-4,76*,x,mABHD4 conf=13
